# Source: PubChem (The Scripps Research Institute Molecular Screening Center)
# GPR7 antag: blocks human GPR7 receptor signaling. AID 1861. actives 1.1% (n = 290,000). inhibition, % at 4.4 µM. P48145. GPR7-expressing cells, fluorescence antagonist assay; in the data active means inhibition above about 16%, passing the limit was not always enough;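 further: cells stimulated with the agonist NPW; 0% = agonist with vehicle and 100% = vehicle without agonist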
# Target sequence (P48145 whole entry, looked up): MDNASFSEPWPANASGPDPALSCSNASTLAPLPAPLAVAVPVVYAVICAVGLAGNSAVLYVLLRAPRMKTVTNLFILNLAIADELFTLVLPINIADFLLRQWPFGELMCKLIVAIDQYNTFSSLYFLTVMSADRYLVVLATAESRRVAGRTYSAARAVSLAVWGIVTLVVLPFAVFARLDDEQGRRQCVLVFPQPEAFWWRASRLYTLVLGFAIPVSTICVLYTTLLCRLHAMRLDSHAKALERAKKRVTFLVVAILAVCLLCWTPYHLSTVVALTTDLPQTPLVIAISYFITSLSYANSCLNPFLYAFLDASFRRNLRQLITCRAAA
# GalR3 antagonist: blocks the human galanin receptor 3; inhibition, % at 3 µM; HEK293 GalR3-CNG cAMP membrane potential fluorescence; galR3 body fused to GalR1 C-terminus; O60755; actives 0.44% (n = 360,000);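 active means inhibition above the screen-wide average plus 3 SD, cut at about 13% in these data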;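 further: forskolin and galanin both at EC90 stimulate the cells; cAMP rise reported by CNG channel membrane potential dye signal; 0% = forskolin plus galanin with DMSO and 100% = forskolin alone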
# Target sequence (O60755 1-299 limits assumed): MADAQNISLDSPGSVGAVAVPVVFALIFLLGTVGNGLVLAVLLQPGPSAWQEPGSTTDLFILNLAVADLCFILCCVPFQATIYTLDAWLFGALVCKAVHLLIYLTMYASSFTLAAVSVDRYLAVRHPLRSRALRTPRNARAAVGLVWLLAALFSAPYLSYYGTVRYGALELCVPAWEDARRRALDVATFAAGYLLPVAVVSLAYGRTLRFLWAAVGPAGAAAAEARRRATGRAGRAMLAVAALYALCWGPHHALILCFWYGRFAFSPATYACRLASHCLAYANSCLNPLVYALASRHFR
# OX1R antag-1: antagonists of human orexin 1 receptor (OX1R); OX1R-expressing cells, FRET antagonist read-out; inhibition, % at 6.6 µM; actives 1.8% (n = 330,000); O43613; in the data active means inhibition mostly above about 38%, no sharp cut-off; inactive means mostly below about 40%;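 further: 0% = agonist challenge alone and 100% = reference antagonist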
# CHO parental Ca: counter-screen: ATP calcium response change in parental CHO cells | parental CHO-K1, ATP-induced calcium, Fluo-8 fluorescence | inhibition, % at 5.6 µM | actives 0.63% (n = 330,000) | AID 463079;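 active means inhibition above that plate's mean sample inhibition plus 3 SD, cut at about 26% in these data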;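 further: 0% = ATP-challenged DMSO wells and 100% = DMSO wells without ATP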
#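 Test system: parental CHO cells; detection: calcium-sensitive Fluo-8 fluorescence; evaluation: percent inhibition of calcium signal; also added: ATP as calcium-mobilizing challenge; repeats: one well per compound; control set: ATP-challenged DMSO wells low, unchallenged DMSO wells high; compound: single nominal dose of 5.6 µM per compound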
# OX1R antag-2: blocks the human orexin 1 receptor; AID 434989; inhibition, % at 5 µM; CHO/OX1R cells, Fluo-8 calcium fluorescence, orexin A; actives 0.43% (n = 330,000);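 active means inhibition above its plate's threshold, mean inhibition of all tested compounds on the plate plus 3 SD, cut at about 37% in these data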;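 further: 0% = orexin A challenge wells and 100% = SB-334867-A antagonist wells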
# GalR3 conf: confirmation of human galanin receptor 3 antagonists; shares compounds with GalR3 antagonist; HEK293 GalR3 CNG cAMP biosensor, membrane potential fluorescence; galR3 fused to GalR1 carboxy tail; challenged with forskolin and galanin at EC90; inhibition, % at 3 µM; actives 59% (n = 1,600);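 active means inhibition above the primary screen's cutoff, the mean inhibition of all screened compounds plus 3 SD, cut at about 13% in these data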;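 further: 0% = forskolin plus galanin and 100% = forskolin alone with DMSO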
# HEK-CNG parental: acts as nonspecific agonist in parental HEK-CNG cells; actives 10% (n = 1,600); HEK293-CNG parental cells, cAMP membrane potential fluorescence; normalised: DMSO wells 0%, forskolin wells 100%; shares compounds with GalR3 antagonist; activation, % at 3 µM; in the data active means activation above about 1.3%
# The depositor's hits bear a star; / = no result shown. Shown are actives, neighbours in structure and some others; about 3.1% of the full set was active somewhere.
SMILES,GPR7 antag,GalR3 antagonist,OX1R antag-1,CHO parental Ca,OX1R antag-2,GalR3 conf,HEK-CNG parental
C[C@@H]1COc2cc(NCCO)ccc2S(=O)(=O)N1,/,-4,/,/,/,/,/
COC(=O)[C@]12C[C@H](CC(=O)N3CCN(C(=O)C4CC4)CC3)C(=O)N(Cc3ccccc3)C1=C[C@H](C1CCCC1)O[C@@H]2C,/,-1,/,/,/,/,/
CC(C)C[C@H](NC(=O)c1ccco1)C(=O)N1CCC[C@H]1C(=O)NCc1ccccc1,/,-7,/,/,/,/,/
Cc1c(C(=O)NCc2ccc(C(C)C)cc2)sc(=O)n1Cc1ccc(S(=O)(=O)N(C)C)cc1,/,37*,/,/,/,28*,0
CCC(=O)OCCNc1cc(Sc2nc3ccccc3[nH]2)c2nonc2c1[N+](=O)[O-],15,35*,93*,61*,30,32*,0
Cc1ccccc1OCCn1cc(/C(N)=N/O)c2ccccc21,13,-3,23,6,-15,/,/
O=C(Nc1ccc(OCc2ccccc2)cc1)Nc1ccccc1C(=O)NCCCN1CCOCC1,5,17*,4,-12,-14,8,0
Nc1sc2c(c1C(=O)NCCc1ccccc1)CCCC2,/,-4,/,/,/,/,/
O=C(N[C@H](C(=O)N1CCC[C@H]1C(=O)NC1CCCC1)C1CCCCC1)c1ccc(Cl)c(Cl)c1,/,-7,/,/,/,/,/
CCOc1ccc(Oc2ccccc2NC(=O)CSCC(=O)Nc2cc(C)on2)cc1,/,40*,32,8,6,73*,0
CCN(CC)c1ccc2cc(-c3nnc(-c4ccc(Br)cc4)o3)c(=O)oc2c1,-8,/,/,/,/,/,/
COc1ccccc1-[n+]1c(C)cc(/C=C2\Sc3ccccc3N2C)cc1C,5,44*,39,69*,62*,107*,0
C/C(=N\NC(=O)CN1CCN(Cc2ccccc2)CC1)c1ccncc1,-8,-5,5,-2,-12,/,/
COC(=O)[C@H]1C[C@H](OC(=O)Nc2c(C)noc2C)[C@@]2(O)CN(S(=O)(=O)c3ccc(C)cc3)CC2[C@H]1C(=O)OC (stereo partly drawn),/,2,/,/,/,/,/
CSCc1cc(C(=O)NC2CC2)c(N)s1,/,-7,/,/,/,/,/
OCCCc1nc2ccccc2n1CCOc1ccccc1,-1,-7,24,-6,-9,/,/
CC(C)(C)S(=O)(=O)N1Cc2cc(CO)ccc2[C@@H]1CCO,/,-6,/,/,/,/,/
CC(=O)Oc1ccc2c(c1)OC(c1ccccc1)CC21CC(C)(C)NC(=S)N1 (stereo not drawn),11,/,5,-12,-17,2,0
Cc1ccc(C(=O)NCCCn2ccnc2)cn1,-7,/,12,-4,-2,6,0
CCn1c(SCc2nc(-c3ccccc3)no2)nnc1-c1cccs1,18,-1,31,-25,-8,/,/
OCc1cc(C(O)CNCCCCCCOCCCCc2ccccc2)ccc1O (stereo not drawn),4,19*,18,1,-17,32*,9.1*
Cc1cc(C(=O)N/N=C/c2c(C)[nH]c3ccccc23)n[nH]1,-8,5,11,-8,-4,/,/
CN(C)S(=O)(=O)N1CCC(Oc2cccc(C(=O)NC3CCCCC3)c2)CC1,4,14*,12,-13,-18,62*,0
Cc1ccc(Sc2c(C(=O)Nc3ccc(F)cc3F)c(C(F)(F)F)nn2C)cc1,4,-6,6,-23,-30,/,/
Cc1cc(NC(=O)CSc2nnc(COc3cccc(C)c3C)n2Cc2ccco2)no1,8,-4,9,-6,0,/,/
SMILES,GPR7 antag,GalR3 antagonist,OX1R antag-1,CHO parental Ca,OX1R antag-2,GalR3 conf,HEK-CNG parental
COc1ccc(NC(=O)C(c2ccc(C)cc2)N(C)C(=O)c2ccc(=O)[nH]c2)cc1 (stereo not drawn),-5,13*,13,2,5,8,0
C#Cc1ccc(NC(=O)C2(C)CCN2C(=O)Cc2ccc(C(C)C)cc2)cc1 (stereo not drawn),/,84*,/,/,/,92*,0
C[C@@H]1CC=C[C@H]2[C@H]1C(=O)N(Cc1ccccc1)[C@H]2c1ccc2ccccc2c1,/,/,51,-28,-11,-5,1
N=c1c(C(=O)NCC2CCCO2)cc2c(=O)n3ccccc3nc2n1C1CCCCC1 (stereo not drawn),-2,-4,53,-5,-9,/,/
CC(Nc1ncnc2ccccc12)c1ccccc1 (stereo not drawn),7,96*,6,38*,21,106*,0
CS(=O)(=O)N1CCN(c2ccc([N+](=O)[O-])cc2F)CC1,-10,-1,37,-14,-11,/,/
COc1ccc(-c2nnn(CC(=O)N(CC(=O)NC3CCCC3)Cc3ccco3)n2)cc1OC,-6,21*,3,-8,-21,14*,0
COc1ccc(OC)c(-c2nnc3n2N=C(c2ccc(OC)c(OC)c2)CS3)c1,/,50*,16,-18,3,34*,1.5*
CC(C)(C)c1ccc(-c2cn(-c3ccc(Br)cc3)c3[n+]2CCCS3)cc1,56*,25*,/,/,/,60*,1.7*
CCCNC(=S)N1CCN(Cc2ccc3c(c2)OCO3)CC1,5,-4,19,-9,-7,/,/
Cc1ccc(/C=C/C(=O)O)cc1S(=O)(=O)N1CCc2ccccc2C1,-1,15*,13,-6,-20,-1,0
C[C@@H]1CC=C[C@H]2[C@H]1C(=O)N(Cc1ccccc1)[C@H]2c1ccoc1,/,-7,19,-7,-20,/,/
COc1ccc(-c2cc(NC=O)c3ncc(-c4ccc(OC)c(OC)c4)n3c2)c(OC)c1,/,44*,/,/,/,25*,1
CC(C)CC(N)c1csc(NC(=O)C(c2ccccc2)c2ccccc2)n1 (stereo not drawn),/,-9,/,/,/,/,/
COCCN(C(=O)COC(=O)CCS(=O)(=O)c1ccccc1)c1c(N)n(Cc2ccccc2)c(=O)[nH]c1=O,/,14*,18,-3,-7,-2,0
CC1(C)C(=O)Nc2ccccc2N1C(=O)COC(=O)c1cc(S(=O)(=O)N2CCOCC2)ccc1F,-16,39*,16,-23,-15,16*,0
COCCNC(=O)C(c1ccc(C)cc1)N(CCOC)C(=O)CCC(=O)Nc1ccccn1 (stereo not drawn),-6,-3,13,-8,-18,/,/
c1ccc2c(c1)nc(NCCN1CCOCC1)c1nncn12,-17,/,5,-5,-3,8,0
Fc1ccc(NC(=S)NNc2ncc(C(F)(F)F)cc2Cl)c(F)c1,20,92*,24,7,24,97*,0
Nc1ccc(C(=O)Nc2ccc(OC(F)(F)C(F)F)c(NC(=O)c3ccc(N)cc3)c2)cc1,-7,-2,59,-4,13,/,/
Cc1ccc(Sc2ncccc2[N+](=O)[O-])cc1,-5,1,1,-11,-8,/,/
CC1=CC(C)(C)N2C(=O)C(=Nc3ccc(O)cc3)c3cccc1c32,2,16*,24,-9,-2,2,1
COC(=O)[C@]12CCCCC=C1N(Cc1ccccc1)C(=O)[C@H](CC(=O)NCc1ccccc1)C2,/,-2,/,/,/,/,/
COc1ccc(-c2cc(C(F)(F)F)nc(S(=O)(=O)CCCC(=O)Nc3cc(C)on3)n2)cc1OC,-8,18*,/,/,/,19*,1
COc1ccc(C(NC(C)=O)c2nccc3cc(OC)c(OC)cc23)cc1OC (stereo not drawn),-14,23*,/,/,/,3,0
